Test results reported in ChEMBL document CHEMBL1152609, “Synthesis and pharmacological exploitation of clioquinol-derived copper-binding apoptosis inducers triggering reactive oxygen species generation and MAPK pathway activation” (2009).
The source made the active and inactive calls. No cut-off for these calls is given here.

What was measured:
HeLa [1] = assay: Growth inhibition of human HeLa cells after 48 hrs by MTT assay in presence of 100 uM ZnCl2; type: functional
How it was run: (§1)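 Cells seeded at 5 × 10³/well and allowed 24 h to attach, then exposed to compound (DMSO stock) or vehicle for 48 h in 10% FBS DMEM at 37 °C, 5% CO₂. MTT (2 mg/mL in PBS) added for a further 2 h; formazan dissolved in DMSO and read at 570 nm. Inhibition = (1 − At/Ac) × 100. GI₅₀ interpolated from dose-response curves; mean ± SEM of 4–6 experiments; top concentration 40 μM.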

HeLa [2] = assay: Induction of apoptosis in human HeLa cells assessed as accumulation at subG1 phase at 3 uM in presence of 1 mM tempol after 24 hrs using propidium iodide staining by flow cytometry; type: functional
How it was run: (§2)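 HeLa cells exposed 24 h to test agent; controls were 0.5% DMSO and untreated cells. Optional additions were CuCl₂ 10 μM, tempol 1 mM or z-VAD. Cells were fixed in 80% ethanol and held at −20 °C. They were then stained 30 min at room temperature in the dark with PI 0.08 mg/mL, 0.1% Triton X-100 and RNase A 0.2 mg/mL in PBS. Subdiploid (sub-G1) fraction was quantified by flow cytometry as % of all events.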

HeLa [3] = assay: Induction of apoptosis in human HeLa cells assessed as procaspase-9 activation at 10 uM after 24 hrs by Western blot; type: functional, cell-based
[4] = Activation of JNK phosphorylation in human HeLa cells at 3 uM in presence of 10 uM CuCl2 and tempol after 2 hrs by Western blot; type: cell-based
How it was run: (§3)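 HeLa cells grown in DMEM with 10% FBS, 2 mM glutamine and penicillin/streptomycin at 37 °C, 5% CO₂. Treated cells were lysed and the extracts run on Western blot. Membranes were blocked overnight at 4 °C in TBST/5% non-fat milk. Probed with phospho- and total ERK1/2, p38 and JNK antibodies, then anti-mouse or anti-rabbit IgG (1:10,000, 1 h, RT), with ECL detection.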

[5] = biological target: T1, MAP kinase p38 (Homo sapiens) (UniProt O15264+Q15759+Q16539+P53778); assay: Activation of p38 phosphorylation in human HeLa cells at 3 uM in presence of 10 uM CuCl2 by Western blot; type: cell-based; settings: TDE = time-dependent effect; how it was run: as §3
[6] = biological target: T1, MAP kinase p38 (Homo sapiens); assay: Activation of p38 phosphorylation in human HeLa cells at 3 uM in presence of 10 uM CuCl2 and tempol after 2 hrs by Western blot; type: cell-based; how it was run: as §3
[7] = Activation of JNK phosphorylation in human HeLa cells at 3 uM in presence of 10 uM CuCl2 after 2 hrs by Western blot; type: cell-based; how it was run: as §3
[8] = biological target: T1, MAP kinase p38 (Homo sapiens); assay: Activation of p38 phosphorylation in human HeLa cells at 3 uM in presence of 10 uM CuCl2 after 2 hrs by Western blot; type: cell-based; how it was run: as §3
HeLa [9] = assay: Stimulation of reactive oxygen species in human HeLa cells at 3 uM in presence of 5 uM CuCl2 after 1 hr by dihydroethidium dye based fluorescence assay; type: functional, cell-based
How it was run: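 HeLa cells grown in DMEM with 10% FBS, 2 mM glutamine, penicillin/streptomycin at 37 °C, 5% CO2. Compound given with CuCl2, with or without tempol 1 mM; 0.5% DMSO control, untreated blank. Dihydroethidium 5 µmol/L loaded 30 min, PBS wash, epifluorescence microscopy; four separate cultures, two to six coverslips each.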

HeLa [10] = assay: Growth inhibition of human HeLa cells after 48 hrs by MTT assay in presence of 10% FBS supplemented DMEM medium; type: functional; how it was run: as §1
[11] = Activation of JNK phosphorylation in human HeLa cells at 3 uM after 2 hrs by Western blot; type: cell-based; how it was run: as §3
[12] = biological target: T1, MAP kinase p38 (Homo sapiens); assay: Activation of p38 phosphorylation in human HeLa cells at 3 uM after 2 hrs by Western blot; type: cell-based; how it was run: as §3
HeLa [13] = assay: Activation of ERK phosphorylation in human HeLa cells at 3 uM in presence of 10 uM CuCl2 by Western blot; type: cell-based; settings: TDE = time-dependent effect; how it was run: as §3
HeLa [14] = assay: Growth inhibition of human HeLa cells after 48 hrs by MTT assay in presence of 50 uM ZnCl2; type: functional; how it was run: as §1
HeLa [15] = assay: Induction of apoptosis in human HeLa cells assessed as accumulation at subG1 phase after 24 hrs by flow cytometry; type: functional, cell-based; how it was run: as §2
[16] = Activation of JNK phosphorylation in human HeLa cells at 3 uM in presence of 10 uM CuCl2 by Western blot; type: cell-based; settings: TDE = time-dependent effect; how it was run: as §3
HeLa [17] = assay: Induction of apoptosis in human HeLa cells assessed as PARP cleavage at 3 uM after 24 hrs by Western blot; type: functional, cell-based
HeLa [18] = assay: Growth inhibition of human HeLa cells after 48 hrs by MTT assay in presence of 10 uM CuCl2; type: functional; how it was run: as §1
HeLa [19] = assay: Induction of apoptosis in human HeLa cells assessed as accumulation at subG1 phase at 3 uM in presence of 10 uM CuCl2 after 24 hrs using propidium iodide staining by flow cytometry; type: functional; how it was run: as §2
HeLa [20] = assay: Activation of ERK phosphorylation in human HeLa cells at 3 uM after 2 hrs by Western blot; type: cell-based; how it was run: as §3
HeLa [21] = assay: Growth inhibition of human HeLa cells after 48 hrs by MTT assay in presence of 1 uM CuCl2; type: functional; how it was run: as §1
HeLa [22] = assay: Induction of apoptosis in human HeLa cells assessed as procaspase-9 activation at 3 uM after 24 hrs by Western blot; type: functional, cell-based
[23] = Growth inhibition of human BT-483 cells after 48 hrs by MTT assay in presence of 10% FBS supplemented DMEM medium; type: functional; settings: BT-483, 48 h; how it was run: as §1
HeLa [24] = assay: Induction of apoptosis in human HeLa cells assessed as procaspase-3 activation at 3 uM after 24 hrs by Western blot; type: functional, cell-based
HeLa [25] = assay: Induction of apoptosis in human HeLa cells assessed as procaspase-3 activation at 10 uM after 24 hrs by Western blot; type: functional, cell-based
[26] = Growth inhibition of human CE81T cells after 48 hrs by MTT assay in presence of 10% FBS supplemented DMEM medium; type: functional; how it was run: as §1
HeLa [27] = assay: Induction of apoptosis in human HeLa cells assessed as PARP cleavage at 10 uM after 24 hrs by Western blot; type: functional, cell-based
HeLa [28] = assay: Induction of apoptosis in human HeLa cells assessed as accumulation at subG1 phase at 3 uM after 24 hrs using propidium iodide staining by flow cytometry; type: functional; how it was run: as §2
HeLa [29] = assay: Growth inhibition of human HeLa cells after 48 hrs by MTT assay in presence of 50 uM CuCl2; type: functional; how it was run: as §1
HeLa [30] = assay: Activation of ERK phosphorylation in human HeLa cells at 3 uM in presence of 10 uM CuCl2 after 2 hrs by Western blot; type: cell-based; how it was run: as §3
[31] = Growth inhibition of human SKHep cells after 48 hrs by MTT assay in presence of 10% FBS supplemented DMEM medium; type: functional; how it was run: as §1
HeLa [32] = assay: Activation of ERK phosphorylation in human HeLa cells at 3 uM in presence of 10 uM CuCl2 and tempol after 2 hrs by Western blot; type: cell-based; how it was run: as §3
SKHep = assay: Growth inhibition of human SKHep cells at 40 uM after 48 hrs by MTT assay in presence of 10% FBS supplemented DMEM medium; type: functional, cell-based; how it was run: as §1
CE81T = assay: Growth inhibition of human CE81T cells at 40 uM after 48 hrs by MTT assay in presence of 10% FBS supplemented DMEM medium; type: functional, cell-based; how it was run: as §1
BT-483 = assay: Growth inhibition of human BT-483 cells at 40 uM after 48 hrs by MTT assay in presence of 10% FBS supplemented DMEM medium; type: functional, cell-based; how it was run: as §1

Structure (SMILES): O=S(=O)(c1ccccc1)N1CCN(Cc2ccc3cccnc3c2O)CC1
- GI50 (HeLa [1]): 7.3 µM
- Activity (HeLa [2]): 5.79%
- Activity (HeLa [3]): Active
- Activity [4]: inactive
- Activity [5]: tde
- Activity [6]: inactive
- Activity [7]: Active
- Activity [8]: Active
- Activity (HeLa [9]): Active
- GI50 (HeLa [10]): 6.8 µM
- Activity [11]: inactive
- Activity [12]: inactive
- Activity (HeLa [13]): tde
- GI50 (HeLa [14]): 7.5 µM
- Activity (HeLa [15]): Dose-dependent effect
- Activity [16]: tde
- Activity (HeLa [17]): Active
- GI50 (HeLa [18]): 0.31 µM
- Activity (HeLa [19]): 29.76%
- Activity (HeLa [20]): inactive
- GI50 (HeLa [21]): 2.5 µM
- Activity (HeLa [22]): Active
- GI50 [23]: 10.7 µM
- Activity (HeLa [24]): Active
- Activity (HeLa [25]): Active
- GI50 [26]: 5.6 µM
- Activity (HeLa [27]): Active
- Activity (HeLa [28]): 7.91%
- GI50 (HeLa [29]): 0.27 µM
- Activity (HeLa [30]): Active
- GI50 [31]: 14.6 µM
- Activity (HeLa [32]): inactive

Structure (SMILES): Oc1c(CN2CCCCC2)ccc2ccccc12
- GI50 (SKHep): inactive
- GI50 (HeLa [1]): 44.5 µM
- GI50 (HeLa [10]): 25.5 µM
- GI50 (HeLa [14]): 34 µM
- GI50 (HeLa [18]): 22.8 µM
- GI50 (HeLa [21]): 30.7 µM
- GI50 (CE81T): inactive
- GI50 (BT-483): inactive
- GI50 (HeLa [29]): 48.8 µM

Structure (SMILES): Oc1c(CN2CCCCC2)ccc2cccnc12
- GI50 (HeLa [1]): 12.9 µM
- Activity (HeLa [9]): Active
- GI50 (HeLa [10]): 14.5 µM
- GI50 (HeLa [14]): 8.5 µM
- GI50 (HeLa [18]): 0.58 µM
- GI50 (HeLa [21]): 3 µM
- GI50 [23]: 26.9 µM
- GI50 [26]: 16.7 µM
- GI50 (HeLa [29]): 0.35 µM
- GI50 [31]: 16.6 µM
